{"source": "paper PMC4121111", "about": "(Clinical cancer research : an official journal of the …, 2014)", "key": {"GRPR [1]": {"biological_target": "T1, GRPR (Homo sapiens, UniProt P30550)", "T1 sequence (P30550 whole entry)": "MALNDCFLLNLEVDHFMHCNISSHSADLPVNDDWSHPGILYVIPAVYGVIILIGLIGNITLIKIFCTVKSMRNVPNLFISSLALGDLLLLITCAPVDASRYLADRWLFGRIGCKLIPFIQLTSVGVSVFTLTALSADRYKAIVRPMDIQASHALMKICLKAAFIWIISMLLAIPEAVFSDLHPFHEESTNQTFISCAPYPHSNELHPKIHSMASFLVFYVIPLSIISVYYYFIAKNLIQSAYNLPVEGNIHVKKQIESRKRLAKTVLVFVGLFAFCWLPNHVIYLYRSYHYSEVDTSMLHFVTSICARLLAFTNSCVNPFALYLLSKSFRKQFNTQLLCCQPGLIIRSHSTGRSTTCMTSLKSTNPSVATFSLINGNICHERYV", "assay": "Cell binding study by FACS, PC3 cells", "assay_type": "cell-based", "conditions": "3×10^5 cells, 3 pmoles agent in PBS, 15 min, 4 °C, triplicates", "summary_of_the_method": "(§1)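 Cell lines came from ATCC and were grown per supplier instructions. 3×10^5 cells were incubated with 3 pmoles dye-peptide conjugate in PBS for 15 min at 4 °C, and cell fluorescence was measured. A scrambled-peptide conjugate served as control. For PC3 only, specificity was tested by co-incubation with bombesin (1.5×10−11 to 1.5×10−8 moles). Triplicates.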"}, "GRPR [2]": {"biological_target": "T1, GRPR", "assay": "Cell binding study by FACS, LNCaP cells", "assay_type": "cell-based", "conditions": "3×10^5 cells, 3 pmoles agent in PBS, 15 min, 4 °C, triplicates", "summary_of_the_method": "as §1"}, "[3]": {"assay": "Blood metabolism in living mice", "assay_type": "in vivo"}, "GRPR in PC3 tumors": {"biological_target": "GRPR in PC3 tumors (Homo sapiens, UniProt P30550)", "sequence (P30550 whole entry)": "as above", "assay": "Photoacoustic imaging of GRPR in PC3 tumors in mice", "assay_type": "in vivo", "conditions": "30 to 60 minutes post injection of 10 nmol", "summary_of_the_method": "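Eight-week-old male nude mice carried flank PC3 xenografts (3 million cells, tumors 0.5–0.7 cm). Imaging used photoacoustic CT at 750 nm (100 views, 100 pulses/view) before and 30 and 60 min after tail-vein injection of 10 nmol agent in 200 µL PBS pH 7.4. The scrambled-peptide control group had n=4 and the active group n=6. 3D filtered back-projection; standard deviation.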"}, "GRPR [4]": {"system": "GRPR", "conditions": "cited from earlier work"}}}
{"substance": "GGGdFQWAVGHStaL-NH2 [AA3G-740]", "values": [{"measurement": "binding to PC3 cells (cell fluorescence)", "setting": "GRPR [1]", "result": "intense labeling"}, {"measurement": "binding to LNCaP cells (cell fluorescence)", "setting": "GRPR [2]", "result": "minimal binding"}, {"measurement": "blood lifetime", "setting": "[3]", "result": "short blood lifetime"}, {"measurement": "level present in blood at 60 minutes postinjection", "setting": "[3]; HPLC", "result": "low level"}, {"measurement": "composition in mouse blood at 30 minutes post injection (HPLC)", "setting": "[3]; blood, 30 minutes post injection, HPLC, three mice", "result": "major peak observed in blood at 30 minutes post injection was of the parent"}, {"measurement": "proteolysis in mouse blood", "setting": "[3]; blood, 30 minutes postinjection, HPLC", "result": "no indication of proteolysis"}, {"measurement": "composition in mouse blood at one hour post injection (HPLC)", "setting": "[3]; blood, 60 minutes post injection, HPLC", "result": "intact agent was still the major component"}, {"measurement": "course of tumor photoacoustic signal over time", "setting": "GRPR in PC3 tumors", "result": "increased over time"}]}
{"substance": "dFQWAVGHStaL-NH2", "values": [{"measurement": "binding affinity", "setting": "GRPR [4]", "result": "high affinity binding"}, {"measurement": "functional activity", "setting": "GRPR [4]", "result": "antagonist activity"}]}
{"substance": "GGGHdFGWStaAQLV-NH2 [CAA3G-740]", "values": [{"measurement": "binding to PC3 cells (cell fluorescence)", "setting": "GRPR [1]", "result": "did not show appreciable binding"}]}
